Laboratory results: ChEMBL document CHEMBL4004830 (J Med Chem, 2017)
Active and inactive are the calls of the source. The calls are words filed in the database; no cut-off is given here.

Each molecule was assayed against Cyclin-dependent kinase 4/cyclin D1 (Homo sapiens, UniProt P11802) (assay: Inhibition of CDK4/cyclin D1 (unknown origin) in presence of [gamma-33P]-ATP […]). Conditions: read-out: Ki(app).
Format: protein-complex assay

Chain of Cyclin-dependent kinase 4/cyclin D1 (P11802 whole entry): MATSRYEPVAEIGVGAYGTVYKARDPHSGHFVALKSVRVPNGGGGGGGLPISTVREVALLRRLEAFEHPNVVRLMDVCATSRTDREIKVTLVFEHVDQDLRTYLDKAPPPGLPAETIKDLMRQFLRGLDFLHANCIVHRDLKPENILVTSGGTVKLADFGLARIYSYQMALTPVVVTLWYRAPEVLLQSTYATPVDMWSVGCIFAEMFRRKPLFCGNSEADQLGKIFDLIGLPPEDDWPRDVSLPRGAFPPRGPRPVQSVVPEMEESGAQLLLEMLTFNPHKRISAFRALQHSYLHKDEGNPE
Chain of Cyclin-dependent kinase 4/cyclin D1 (P24385 whole entry, further chain): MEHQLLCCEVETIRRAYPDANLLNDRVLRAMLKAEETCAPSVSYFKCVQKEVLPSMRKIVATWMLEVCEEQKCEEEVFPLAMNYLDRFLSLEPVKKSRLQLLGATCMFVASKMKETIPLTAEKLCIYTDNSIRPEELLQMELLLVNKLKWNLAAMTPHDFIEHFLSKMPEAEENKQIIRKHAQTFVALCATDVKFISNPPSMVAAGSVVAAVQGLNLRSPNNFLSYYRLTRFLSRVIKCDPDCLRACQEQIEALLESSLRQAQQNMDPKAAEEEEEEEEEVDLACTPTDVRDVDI

Row | Compound | Ki
1 | Cc1nc(NC2CCCC2)sc1-c1ccnc(Nc2ccc(N3CCN(S(C)(=O)=O)CC3)cn2)n1 | 7 nM
2 | Cc1nc(N(C2CCCC2)C2CCCC2)sc1-c1ccnc(Nc2ccc(N3CCNCC3)cn2)n1 | 71 nM
3 | Cc1nc(NC2CCCC2)sc1-c1nc(Nc2ccc(N3CCN(C)CC3)cn2)ncc1F | 1 nM

Each molecule was assayed against CDK6/cyclin D3 (Homo sapiens, UniProt Q00534) (assay: Inhibition of CDK6/cyclin D3 (unknown origin) in presence of [gamma-33P]-ATP […]). Conditions: read-out: Ki(app).
Format: protein-complex assay

Chain of CDK6/cyclin D3 (P30281 whole entry): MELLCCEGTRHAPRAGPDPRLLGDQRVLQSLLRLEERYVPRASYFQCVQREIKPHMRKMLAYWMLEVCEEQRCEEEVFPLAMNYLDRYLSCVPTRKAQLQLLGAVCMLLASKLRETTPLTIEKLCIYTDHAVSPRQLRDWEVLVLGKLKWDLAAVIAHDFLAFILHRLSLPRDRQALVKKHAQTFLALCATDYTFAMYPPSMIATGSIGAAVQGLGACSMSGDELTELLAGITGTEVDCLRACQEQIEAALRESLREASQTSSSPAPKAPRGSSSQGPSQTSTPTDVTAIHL
Chain of CDK6/cyclin D3 (Q00534 whole entry): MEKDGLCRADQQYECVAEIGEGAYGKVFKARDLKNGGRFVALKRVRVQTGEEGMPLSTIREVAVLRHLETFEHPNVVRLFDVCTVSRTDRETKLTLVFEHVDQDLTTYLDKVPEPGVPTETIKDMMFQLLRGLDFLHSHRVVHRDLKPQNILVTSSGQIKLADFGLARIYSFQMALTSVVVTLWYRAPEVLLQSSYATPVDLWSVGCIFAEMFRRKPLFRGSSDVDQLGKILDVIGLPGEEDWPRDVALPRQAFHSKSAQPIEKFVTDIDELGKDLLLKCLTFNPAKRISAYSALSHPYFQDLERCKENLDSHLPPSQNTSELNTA

Row | Compound | Ki
4 | Cc1nc(NC2CCCC2)sc1-c1ccnc(Nc2ccc(N3CCN(S(C)(=O)=O)CC3)cn2)n1 | 55 nM
5 | Cc1nc(N(C2CCCC2)C2CCCC2)sc1-c1ccnc(Nc2ccc(N3CCNCC3)cn2)n1 | 539 nM
6 | Cc1nc(NC2CCCC2)sc1-c1nc(Nc2ccc(N3CCN(C)CC3)cn2)ncc1F | 3 nM

The molecules below were run against Cyclin-dependent kinase 1/cyclin B1 (Homo sapiens) (UniProt P06493+P14635) (assay: (§1) Inhibition of CDK1/cyclin B (unknown origin) in presence of [gamma-33P]-ATP […]). Conditions: not given.
Format: protein-complex assay

Chain of Cyclin-dependent kinase 1/cyclin B1 (Homo sapiens) (P06493 whole entry, looked up): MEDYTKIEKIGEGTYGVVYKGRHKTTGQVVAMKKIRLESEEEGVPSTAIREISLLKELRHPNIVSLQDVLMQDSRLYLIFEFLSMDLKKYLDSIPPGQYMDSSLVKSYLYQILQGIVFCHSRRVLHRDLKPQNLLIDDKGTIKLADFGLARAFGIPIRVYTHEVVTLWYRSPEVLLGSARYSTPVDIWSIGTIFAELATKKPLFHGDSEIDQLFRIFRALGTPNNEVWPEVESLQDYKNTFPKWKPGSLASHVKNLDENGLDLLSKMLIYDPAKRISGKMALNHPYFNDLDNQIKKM
Chain of Cyclin-dependent kinase 1/cyclin B1 (Homo sapiens) (P14635 whole entry, looked up): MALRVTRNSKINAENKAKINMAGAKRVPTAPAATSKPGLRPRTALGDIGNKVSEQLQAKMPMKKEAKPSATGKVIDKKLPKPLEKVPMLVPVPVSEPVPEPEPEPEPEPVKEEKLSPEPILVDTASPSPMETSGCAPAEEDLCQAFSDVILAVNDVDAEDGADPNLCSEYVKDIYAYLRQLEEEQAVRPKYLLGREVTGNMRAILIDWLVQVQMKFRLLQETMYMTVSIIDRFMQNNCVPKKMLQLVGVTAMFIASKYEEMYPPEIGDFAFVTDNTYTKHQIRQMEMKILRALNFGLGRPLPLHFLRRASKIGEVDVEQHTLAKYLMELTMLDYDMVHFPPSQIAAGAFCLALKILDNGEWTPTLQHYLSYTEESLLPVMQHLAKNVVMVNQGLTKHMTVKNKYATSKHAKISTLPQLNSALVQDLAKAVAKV

Row | Compound | Ki(app)
7 | CCN1CCN(Cc2ccc(Nc3ncc(F)c(-c4sc(NC5CCCC5)nc4C)n3)nc2)CC1 [ULECACICLIB] | inactive
8 | Cc1nc(Nc2ccccc2)sc1-c1ccnc(Nc2ccc(N3CCN(C)CC3)cn2)n1 | inactive
9 | Cc1nc(NC2CCCC2)sc1-c1ccnc(Nc2ccc(N3CCCCC3)cn2)n1 | inactive

Second part, the molecule after the results:

Row | Ki(app) | Compound
10 | inactive | CCN1CCN(c2ccc(Nc3ncc(F)c(-c4sc(NC5CCCC5)nc4C)n3)nc2)CC1
11 | inactive | Cc1nc(NC2CCCC2)sc1-c1nc(Nc2ccc(N3CCN(S(C)(=O)=O)CC3)cn2)ncc1F

The molecules below were run against Cyclin-dependent kinase 1/cyclin B1 (Homo sapiens, UniProt P06493) (assay: as §1). Conditions: read-out: Ki(app).
Format: protein-complex assay

Chain of Cyclin-dependent kinase 1/cyclin B1 (P06493 whole entry): as the sequence (P06493 whole entry, looked up) above
Chain of Cyclin-dependent kinase 1/cyclin B1 (P14635 whole entry, further chain): as the sequence (P14635 whole entry, looked up) above

Row | Compound | Ki
12 | Cc1nc(NC2CCCC2)sc1-c1ccnc(Nc2ccc(N3CCN(S(C)(=O)=O)CC3)cn2)n1 | 1100 nM
13 | Cc1nc(N(C2CCCC2)C2CCCC2)sc1-c1ccnc(Nc2ccc(N3CCNCC3)cn2)n1 | > 5000 nM
14 | Cc1nc(NC2CCCC2)sc1-c1nc(Nc2ccc(N3CCN(C)CC3)cn2)ncc1F | 2330 nM

Each molecule was assayed against CDK2/Cyclin A2 (Homo sapiens) (UniProt P24941+P20248) (assay: (§2) Inhibition of CDK2/cyclin A (unknown origin) in presence of [gamma-33P]-ATP […]). Conditions: not given.
Format: protein-complex assay

Row | Compound | Ki(app)
15 | Cc1nc(Nc2ccccc2)sc1-c1ccnc(Nc2ccc(N3CCN(C)CC3)cn2)n1 | inactive

What follows are molecules tested against CDK2/Cyclin A2 (Homo sapiens, UniProt P24941) (assay: as §2). Conditions: read-out: Ki(app).
Format: protein-complex assay

Row | Compound | Ki
16 | Cc1nc(N(C2CCCC2)C2CCCC2)sc1-c1ccnc(Nc2ccc(N3CCNCC3)cn2)n1 | > 5000 nM
17 | Cc1nc(NC2CCCC2)sc1-c1ccnc(Nc2ccc(N3CCCCC3)cn2)n1 | > 5000 nM

Results, then the molecule that gave them:

Row | Ki | Compound
18 | 77 nM | Cc1nc(NC2CCCC2)sc1-c1ccnc(Nc2ccc(N3CCN(S(C)(=O)=O)CC3)cn2)n1
19 | 103 nM | Cc1nc(NC2CCCC2)sc1-c1nc(Nc2ccc(N3CCN(C)CC3)cn2)ncc1F

These molecules were tested against Cyclin-dependent kinase 7/ cyclin H (Homo sapiens) (UniProt P51946+P50613) (assay: (§3) Inhibition of CDK7/cyclin H (unknown origin) in presence of [gamma-33P]-ATP […]). Conditions: not given.
Format: protein-complex assay

Row | Compound | Ki(app)
20 | Cc1nc(Nc2ccccc2)sc1-c1ccnc(Nc2ccc(N3CCN(C)CC3)cn2)n1 | inactive
21 | Cc1nc(NC2CCCC2)sc1-c1nc(Nc2ccc(N3CCN(S(C)(=O)=O)CC3)cn2)ncc1F | inactive
22 | Cc1nc(NC2CCCC2)sc1-c1ccnc(Nc2ccc(N3CCCCC3)cn2)n1 | inactive

What follows are molecules tested against Cyclin-dependent kinase 7/ cyclin H (Homo sapiens, UniProt P50613) (assay: as §3). Conditions: read-out: Ki(app).
Format: protein-complex assay

Chain of Cyclin-dependent kinase 7/ cyclin H (P51946 whole entry): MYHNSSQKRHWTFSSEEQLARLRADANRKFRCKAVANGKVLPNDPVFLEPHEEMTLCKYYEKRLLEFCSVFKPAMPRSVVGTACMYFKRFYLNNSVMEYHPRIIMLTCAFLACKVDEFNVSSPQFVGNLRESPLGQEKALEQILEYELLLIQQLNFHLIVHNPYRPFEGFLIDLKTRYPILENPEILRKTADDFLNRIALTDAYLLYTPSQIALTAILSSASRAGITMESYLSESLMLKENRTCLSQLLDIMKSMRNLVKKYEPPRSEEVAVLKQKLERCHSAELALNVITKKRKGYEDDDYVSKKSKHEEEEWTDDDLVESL
Chain of Cyclin-dependent kinase 7/ cyclin H (P50613 whole entry): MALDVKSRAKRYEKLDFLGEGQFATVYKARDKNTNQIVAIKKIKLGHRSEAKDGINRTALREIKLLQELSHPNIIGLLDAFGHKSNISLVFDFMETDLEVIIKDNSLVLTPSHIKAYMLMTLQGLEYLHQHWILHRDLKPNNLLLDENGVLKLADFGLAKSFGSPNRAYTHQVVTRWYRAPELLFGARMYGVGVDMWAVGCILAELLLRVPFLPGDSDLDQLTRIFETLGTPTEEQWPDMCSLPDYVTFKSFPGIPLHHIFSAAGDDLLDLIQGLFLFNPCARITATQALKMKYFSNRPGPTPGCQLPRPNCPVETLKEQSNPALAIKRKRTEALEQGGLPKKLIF

Row | Compound | Ki
23 | CCN1CCN(Cc2ccc(Nc3ncc(F)c(-c4sc(NC5CCCC5)nc4C)n3)nc2)CC1 [ULECACICLIB] | 630 nM
24 | Cc1nc(N(C2CCCC2)C2CCCC2)sc1-c1ccnc(Nc2ccc(N3CCNCC3)cn2)n1 | > 5000 nM

Continued, values first:

Row | Ki | Compound
25 | 2640 nM | Cc1nc(NC2CCCC2)sc1-c1ccnc(Nc2ccc(N3CCN(S(C)(=O)=O)CC3)cn2)n1
26 | 685 nM | CCN1CCN(c2ccc(Nc3ncc(F)c(-c4sc(NC5CCCC5)nc4C)n3)nc2)CC1
27 | 2020 nM | Cc1nc(NC2CCCC2)sc1-c1nc(Nc2ccc(N3CCN(C)CC3)cn2)ncc1F

The molecules below were run against CDK9/cyclin T1 (Homo sapiens, UniProt P50750) (assay: Inhibition of CDK9/cyclin T1 (unknown origin) in presence of [gamma-33P]-ATP […]). Conditions: read-out: Ki(app).
Format: protein-complex assay

Chain of CDK9/cyclin T1 (O60563 whole entry): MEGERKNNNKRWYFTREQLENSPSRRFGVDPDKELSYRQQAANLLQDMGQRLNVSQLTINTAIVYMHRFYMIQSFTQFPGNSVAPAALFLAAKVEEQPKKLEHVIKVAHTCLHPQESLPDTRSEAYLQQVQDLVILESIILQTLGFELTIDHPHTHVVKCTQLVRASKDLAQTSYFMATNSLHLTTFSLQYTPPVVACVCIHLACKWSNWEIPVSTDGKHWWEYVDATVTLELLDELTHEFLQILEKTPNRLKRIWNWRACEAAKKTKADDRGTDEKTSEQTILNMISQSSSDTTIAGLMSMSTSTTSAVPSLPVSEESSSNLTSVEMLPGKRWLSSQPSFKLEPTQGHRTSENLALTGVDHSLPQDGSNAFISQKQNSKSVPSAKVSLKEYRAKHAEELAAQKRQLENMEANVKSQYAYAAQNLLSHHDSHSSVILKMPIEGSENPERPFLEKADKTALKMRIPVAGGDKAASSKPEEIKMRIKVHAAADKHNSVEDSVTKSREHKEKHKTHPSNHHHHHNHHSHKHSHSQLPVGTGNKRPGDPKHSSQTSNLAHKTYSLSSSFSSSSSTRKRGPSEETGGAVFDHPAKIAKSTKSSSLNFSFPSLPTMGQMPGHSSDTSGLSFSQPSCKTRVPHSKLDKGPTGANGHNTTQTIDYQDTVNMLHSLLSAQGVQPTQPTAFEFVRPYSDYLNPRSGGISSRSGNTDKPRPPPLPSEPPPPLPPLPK
Chain of CDK9/cyclin T1 (P50750 whole entry): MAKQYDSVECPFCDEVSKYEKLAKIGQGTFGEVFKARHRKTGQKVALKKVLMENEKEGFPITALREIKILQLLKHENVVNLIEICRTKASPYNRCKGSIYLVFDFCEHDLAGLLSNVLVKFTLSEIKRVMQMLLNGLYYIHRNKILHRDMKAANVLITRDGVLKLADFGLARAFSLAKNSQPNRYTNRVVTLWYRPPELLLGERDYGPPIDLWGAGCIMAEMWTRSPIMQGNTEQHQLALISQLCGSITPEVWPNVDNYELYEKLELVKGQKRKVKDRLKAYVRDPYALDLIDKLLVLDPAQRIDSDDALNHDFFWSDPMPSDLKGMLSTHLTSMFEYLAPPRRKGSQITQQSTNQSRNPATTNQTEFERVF

Row | Compound | Ki
28 | Cc1nc(Nc2ccccc2)sc1-c1ccnc(Nc2ccc(N3CCN(C)CC3)cn2)n1 | > 5000 nM
29 | Cc1nc(N(C2CCCC2)C2CCCC2)sc1-c1ccnc(Nc2ccc(N3CCNCC3)cn2)n1 | > 5000 nM
30 | Cc1nc(NC2CCCC2)sc1-c1ccnc(Nc2ccc(N3CCCCC3)cn2)n1 | > 5000 nM

Now from value to molecule:

Row | Ki | Compound
31 | 1320 nM | Cc1nc(NC2CCCC2)sc1-c1ccnc(Nc2ccc(N3CCN(S(C)(=O)=O)CC3)cn2)n1
32 | > 5000 nM | CCN1CCN(c2ccc(Nc3ncc(F)c(-c4sc(NC5CCCC5)nc4C)n3)nc2)CC1
33 | > 5000 nM | Cc1nc(NC2CCCC2)sc1-c1nc(Nc2ccc(N3CCN(S(C)(=O)=O)CC3)cn2)ncc1F
34 | 505 nM | Cc1nc(NC2CCCC2)sc1-c1nc(Nc2ccc(N3CCN(C)CC3)cn2)ncc1F

The molecules below were run on MV4-11 (assay: Growth inhibition of human MV4-11 cells after 72 hrs by resazurin assay). Conditions: MV4-11, 72 h.
Format: functional
Outline: (§4)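 72 h antiproliferation assay, resazurin read-out for MV4-11 and MTT read-out for MDA-MB-453; values from at least two replicates.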

Row | Compound | GI50
35 | CCN1CCN(Cc2ccc(Nc3ncc(F)c(-c4sc(NC5CCCC5)nc4C)n3)nc2)CC1 [ULECACICLIB] | 10 nM
36 | Cc1nc(Nc2ccccc2)sc1-c1ccnc(Nc2ccc(N3CCN(C)CC3)cn2)n1 | 508 nM
37 | Cc1nc(N(C2CCCC2)C2CCCC2)sc1-c1ccnc(Nc2ccc(N3CCNCC3)cn2)n1 | 714 nM
38 | Cc1nc(NC2CCCC2)sc1-c1ccnc(Nc2ccc(N3CCCCC3)cn2)n1 | 191 nM

The next lines start with the values.

Row | GI50 | Compound
39 | 176 nM | Cc1nc(NC2CCCC2)sc1-c1ccnc(Nc2ccc(N3CCN(S(C)(=O)=O)CC3)cn2)n1
40 | 13 nM | CCN1CCN(c2ccc(Nc3ncc(F)c(-c4sc(NC5CCCC5)nc4C)n3)nc2)CC1
41 | 2630 nM | Cc1nc(NC2CCCC2)sc1-c1nc(Nc2ccc(N3CCN(S(C)(=O)=O)CC3)cn2)ncc1F
42 | 73 nM | Cc1nc(NC2CCCC2)sc1-c1nc(Nc2ccc(N3CCN(C)CC3)cn2)ncc1F

What follows are molecules tested on MDA-MB-453 (assay: Growth inhibition of human MDA-MB-453 cells after 72 hrs by MTT assay). Conditions: MDA-MB-453, 72 h.
Format: functional
Outline: as §4

Row | Compound | GI50
43 | CCN1CCN(Cc2ccc(Nc3ncc(F)c(-c4sc(NC5CCCC5)nc4C)n3)nc2)CC1 [ULECACICLIB] | 622 nM
44 | Cc1nc(Nc2ccccc2)sc1-c1ccnc(Nc2ccc(N3CCN(C)CC3)cn2)n1 | 494 nM
45 | Cc1nc(N(C2CCCC2)C2CCCC2)sc1-c1ccnc(Nc2ccc(N3CCNCC3)cn2)n1 | 373 nM
46 | Cc1nc(NC2CCCC2)sc1-c1ccnc(Nc2ccc(N3CCCCC3)cn2)n1 | 7040 nM

Further lines, results first:

Row | GI50 | Compound
47 | 215 nM | Cc1nc(NC2CCCC2)sc1-c1ccnc(Nc2ccc(N3CCN(S(C)(=O)=O)CC3)cn2)n1
48 | 66 nM | CCN1CCN(c2ccc(Nc3ncc(F)c(-c4sc(NC5CCCC5)nc4C)n3)nc2)CC1
49 | 2810 nM | Cc1nc(NC2CCCC2)sc1-c1nc(Nc2ccc(N3CCN(S(C)(=O)=O)CC3)cn2)ncc1F
50 | 202 nM | Cc1nc(NC2CCCC2)sc1-c1nc(Nc2ccc(N3CCN(C)CC3)cn2)ncc1F

Species on record: Homo sapiens
Test: Inhibition of SGK (unknown origin) assessed as residual activity at 10 uM; values are per cent of control
Conditions: not given

Row | Compound | residual activity
51 | Cc1nc(NC2CCCC2)sc1-c1nc(Nc2ccc(N3CCN(C)CC3)cn2)ncc1F | < 10%

Each molecule was assayed against Dual specificity tyrosine-phosphorylation-regulated kinase 1B (Homo sapiens) (UniProt Q9Y463) (assay: Inhibition of DYRK1B (unknown origin) assessed as residual activity at 10 uM; values are per cent of control). Conditions: not given.

Row | Compound | residual activity
52 | Cc1nc(NC2CCCC2)sc1-c1nc(Nc2ccc(N3CCN(C)CC3)cn2)ncc1F | < 10%

Each molecule was assayed against Serine/threonine-protein kinase pim-1 (Homo sapiens) (UniProt P11309) (assay: Inhibition of recombinant full-length human N-terminal GST-tagged Pim-1 expressed in Escherichia coli assessed as residual activity at 10 uM; values are per cent of control). Conditions: not given.
Chain of Serine/threonine-protein kinase pim-1 (Homo sapiens) (P11309 whole entry, looked up): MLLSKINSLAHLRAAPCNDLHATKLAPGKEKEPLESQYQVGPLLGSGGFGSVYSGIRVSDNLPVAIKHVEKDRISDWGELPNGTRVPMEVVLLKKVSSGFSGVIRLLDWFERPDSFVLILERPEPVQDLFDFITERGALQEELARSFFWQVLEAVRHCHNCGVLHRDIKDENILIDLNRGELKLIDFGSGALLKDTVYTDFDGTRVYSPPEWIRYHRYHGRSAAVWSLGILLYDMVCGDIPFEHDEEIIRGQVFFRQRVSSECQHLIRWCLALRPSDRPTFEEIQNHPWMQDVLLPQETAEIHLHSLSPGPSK

Row | Compound | residual activity
53 | Cc1nc(NC2CCCC2)sc1-c1nc(Nc2ccc(N3CCN(C)CC3)cn2)ncc1F | < 10%

What follows are molecules tested against Dual specificity tyrosine-phosphorylation-regulated kinase 1A (Rattus norvegicus) (UniProt Q63470) (assay: Inhibition of recombinant rat N-terminal GST-tagged DYRK1A (1 to 499 amino acid residues) expressed in Escherichia coli assessed as residual activity at 10 uM; values are per cent of control). Conditions: not given.

Row | Compound | residual activity
54 | Cc1nc(NC2CCCC2)sc1-c1nc(Nc2ccc(N3CCN(C)CC3)cn2)ncc1F | < 10%

Each molecule was assayed against MAP kinase-interacting serine/threonine-protein kinase 2 (Homo sapiens) (UniProt Q9HBH9) (assay: Inhibition of recombinant full-length human N-terminal His6-tagged Mnk2 expressed in baculovirus infected Sf21 insect cells assessed as residual activity at 10 uM; values are per cent of control). Conditions: not given.
Chain of MAP kinase-interacting serine/threonine-protein kinase 2 (Homo sapiens) (Q9HBH9 whole entry, looked up): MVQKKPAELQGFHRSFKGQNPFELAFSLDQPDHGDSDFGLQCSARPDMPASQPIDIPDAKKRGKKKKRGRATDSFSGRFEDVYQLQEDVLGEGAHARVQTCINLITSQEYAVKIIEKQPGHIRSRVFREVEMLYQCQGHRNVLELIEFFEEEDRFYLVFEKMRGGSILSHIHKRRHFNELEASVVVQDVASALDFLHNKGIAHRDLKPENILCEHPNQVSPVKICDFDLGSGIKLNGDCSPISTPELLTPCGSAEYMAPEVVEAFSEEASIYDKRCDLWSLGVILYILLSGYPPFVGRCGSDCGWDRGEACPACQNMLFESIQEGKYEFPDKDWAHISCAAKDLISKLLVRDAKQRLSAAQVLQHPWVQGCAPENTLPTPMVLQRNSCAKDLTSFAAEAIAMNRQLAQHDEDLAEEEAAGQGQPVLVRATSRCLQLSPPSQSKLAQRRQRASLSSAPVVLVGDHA

Row | Compound | residual activity
55 | Cc1nc(NC2CCCC2)sc1-c1nc(Nc2ccc(N3CCN(C)CC3)cn2)ncc1F | < 10%

What follows are molecules tested against Death-associated protein kinase 1 (Homo sapiens) (UniProt P53355) (assay: Inhibition of recombinant human N-terminal GST-tagged DAPK1 (1 to 296 amino acid residues) expressed in baculovirus infected Sf21 cells assessed as residual activity at 10 uM; values are per cent of control). Conditions: not given.

Row | Compound | residual activity
56 | Cc1nc(NC2CCCC2)sc1-c1nc(Nc2ccc(N3CCN(C)CC3)cn2)ncc1F | < 10%

The molecules below were run against Receptor-type tyrosine-protein kinase FLT3 (Homo sapiens) (UniProt P36888) (assay: Inhibition of recombinant human N-terminal GST-tagged Flt3 (564 to end amino acid residues) expressed in baculovirus infected Sf21 insect cells assessed as residual activity at 10 uM; values are per cent of control). Conditions: not given.

Row | Compound | residual activity
57 | Cc1nc(NC2CCCC2)sc1-c1nc(Nc2ccc(N3CCN(C)CC3)cn2)ncc1F | < 10%

Each molecule was assayed against Vascular endothelial growth factor receptor 3 (Homo sapiens) (UniProt P35916) (assay: Inhibition of recombinant human N-terminal GST-tagged Flt4 (800 to end amino acid residues) expressed in baculovirus infected Sf21 insect cells assessed as residual activity at 10 uM; values are per cent of control). Conditions: not given.

Row | Compound | residual activity
58 | Cc1nc(NC2CCCC2)sc1-c1nc(Nc2ccc(N3CCN(C)CC3)cn2)ncc1F | < 10%

What follows are molecules tested against Fibroblast growth factor receptor 1 (Homo sapiens) (UniProt P11362) (assay: Inhibition of recombinant human N-terminal GST-tagged FGFR1 (456 to 765 amino acid residues) expressed in baculovirus infected Sf21 insect cells assessed as residual activity at 10 uM; values are per cent of control). Conditions: not given.

Row | Compound | residual activity
59 | Cc1nc(NC2CCCC2)sc1-c1nc(Nc2ccc(N3CCN(C)CC3)cn2)ncc1F | < 10%

What follows are molecules tested against Homeodomain-interacting protein kinase 2 (Homo sapiens) (UniProt Q9H2X6) (assay: Inhibition of recombinant human N-terminal His6-tagged HIPK2 (165 to 564 amino acid residues) expressed in baculovirus infected Sf21 insect cells assessed as residual activity at 10 uM; values are per cent of control). Conditions: not given.

Row | Compound | residual activity
60 | Cc1nc(NC2CCCC2)sc1-c1nc(Nc2ccc(N3CCN(C)CC3)cn2)ncc1F | < 10%
